Results from different studies.
Lines come from different studies, so protocols differ.
MAOA: Amine oxidase [flavin-containing] A (MAOA, Homo sapiens, UniProt P21397)
LDHA: L-lactate dehydrogenase A chain (LDHA, Homo sapiens, UniProt P00338)
PRMT3: Protein arginine N-methyltransferase 3 (PRMT3, Homo sapiens, UniProt O60678)
GSR: Glutathione reductase, mitochondrial (GSR, Homo sapiens, UniProt P00390)
Rps6ka1: Ribosomal protein S6 kinase alpha-1 (Rps6ka1, Rattus norvegicus, UniProt Q63531)
CDKL2: Cyclin-dependent kinase-like 2 (CDKL2, Homo sapiens, UniProt Q92772)
ADRA1A: Alpha-1A adrenergic receptor (ADRA1A, Homo sapiens, UniProt P35348)

Compound | target | test | conditions | inhibition [%]
O=C(Nc1ccc([N+](=O)[O-])cc1Cl)c1ccc2c(c1)OCO2 | MAOA | enzyme activity, inhibitor | 1 µM, 20 min | 9
COC(=O)CN=c1scc(-c2ccccc2)n1-c1ccc(Cl)cc1 | LDHA | enzyme activity, inhibitor, fluorescence | 100 µM, pH 7.2 | 41
N=C(NCCCSC[C@H]1O[C@@H](n2cnc3c(NCCCc4ccccc4)ncnc32)[C@H](O)[C@@H]1O)NC1CCC1 | PRMT3 | enzyme activity, inhibitor, fluorescence | 10 µM | -37.6
CC(C)CCN[C@@H]1C[C@@H](c2ccc(Cl)c(Cl)c2)c2ccccc21 (relative stereo) | GSR | enzyme activity, inhibitor | 25 µM | < 12
N#Cc1ccc(NC(=O)c2ccc3c(c2)OCO3)cc1 | MAOA | enzyme activity, inhibitor | 1 µM, 20 min | 38
O=C1N=C(N2CCCCN2)S/C1=C\c1ccc(F)cc1O | Vasoactive intestinal polypeptide receptor 1 (VIPR1, Homo sapiens, UniProt P32241) | ligand displacement, radioligand | 10 µM | 11
O=C(Nc1ccc([N+](=O)[O-])cc1[N+](=O)[O-])c1ccccc1O | MAOA | enzyme activity, inhibitor | 1 µM, 20 min | 49
N=C(NCCCSC[C@H]1O[C@@H](n2cnc3c(NCCCc4ccccc4)ncnc32)[C@H](O)[C@@H]1O)NCc1ccccc1 | PRMT3 | enzyme activity, inhibitor, fluorescence | 10 µM | -4.37
COc1ccc(CN[C@@H]2C[C@@H](c3ccc(Cl)c(Cl)c3)c3ccccc32)cc1 (relative stereo) | GSR | enzyme activity, inhibitor | 25 µM | < 12
N=C(NCCCN)NCCCSC[C@H]1O[C@@H](n2cnc3c(NCCCc4ccccc4)ncnc32)[C@H](O)[C@@H]1O | PRMT3 | enzyme activity, inhibitor, fluorescence | 10 µM | 1.09
CCN(c1cc(C#CCN2CCOCC2)cc(C(=O)NCc2c(C)cc(C)[nH]c2=O)c1C)[C@H]1CC[C@H](N(C)CCOC)CC1 | PRMT3 | enzyme activity, inhibitor | 1 µM | 10
O=C(Nc1cc(F)ccc1[N+](=O)[O-])c1cc(Cl)ccc1O | MAOA | enzyme activity, inhibitor | 1 µM, 20 min | 8
Cc1ccc(Nc2nccc(N(C)c3ccc4c(C)n(C)nc4c3)n2)cc1S(N)(=O)=O | Rps6ka1 | enzyme activity, inhibitor | 0.3 µM | 27
O=C(Nc1ccc(C(F)(F)F)cc1)c1cc(Cl)ccc1O | MAOA | enzyme activity, inhibitor | 1 µM, 20 min | 82
CCN(CC)CCNC(=O)c1c(C)[nH]c(/C=C2\C(=O)Nc3ccc(F)cc32)c1C | CDKL2 | binding, competition with immobilised ligand | 10 µM | 92
CNC(=O)c1cc(Oc2ccc(NC(=O)Nc3ccc(Cl)c(C(F)(F)F)c3)cc2)ccn1 | Rps6ka1 | enzyme activity, inhibitor | 10 µM | 19
Cc1ccc(-n2nc(C(C)(C)C)cc2NC(=O)Nc2ccc(OCCN3CCOCC3)c3ccccc23)cc1 | Tyrosine-protein phosphatase non-receptor type 1 (PTPN1, Homo sapiens, UniProt P18031) | enzyme activity, inhibitor | 10 µM | 18
O=C(Nc1cccc(Cl)c1)c1cc(Cl)ccc1O | MAOA | enzyme activity, inhibitor | 1 µM, 20 min | 15
CC[C@H](C)[C@H](NC(=O)[C@H](CCC(N)=O)NC(=O)[C@H](CC(C)C)NC(=O)[C@H](CCSC)NC(=O)[C@H](CCCCN)NC(=O)[C@H](CO)NC(=O)[C@H](CO)NC(=O)[C@H](CCSC)NC(=O)[C@H](CC(C)C)NC(=O)[C@H](CC(N)=O)NC(=O)[C@@H](NC(=O)[C@@H](NC(=O)[C@H](CO)NC(=O)[C@H](CC(C)C)NC(=O)[C@H](CS)NC(=O)[C@H](CCCNC(=N)N)NC(=O)[C@H](CC(=O)O)NC(=O)[C@H](Cc1c[nH]c2ccccc12)NC(=O)[C@H](Cc1ccccc1)NC(=O)[C@H](C)NC(=O)[C@H](CCC(=O)O)NC(=O)[C@@H](N)CCCCN)C(C)C)[C@@H](C)CC)C(=O)N[C@@H](CC(N)=O)C(=O)N[C@@H](C)C(=O)O | Cyclin-dependent kinase 5, with p25 (CDK5, Homo sapiens, UniProt Q00535) | enzyme activity, inhibitor, radiometric | 1 µM | 0

Compound | target | test | conditions | inhibition [%]
N=C(NCCCO)NCCCSC[C@H]1O[C@@H](n2cnc3c(NCCCc4ccccc4)ncnc32)[C@H](O)[C@@H]1O | PRMT3 | enzyme activity, inhibitor, fluorescence | 10 µM | 7.1
COC(=O)CN=c1scc(-c2ccccc2)n1-c1ccccc1 | LDHA | enzyme activity, inhibitor, fluorescence | 100 µM, pH 7.2 | 33
COc1cc(NC(C)=O)c(Cl)cc1C(=O)Nc1nccs1 | ADRA1A | cell-free assay | 10 µM | 13.9
CN1CC(Oc2cnc(C#N)cc2-c2ccn3nc(NC(=O)C4CC4)cc3c2)C1 | CDKL2 | enzyme activity, inhibitor | 1 µM | -18
COc1cc(/C=C/C(=O)N2CCc3ccccc3C2)ccc1OCc1ccccc1 | MAOA | enzyme activity, inhibitor, fluorescence | 62.5 µM | 20.6
O=C(c1ccc(Cl)cc1)N(Cc1ccccc1)C1CCCCC1 | Kappa-type opioid receptor (Oprk1, Rattus norvegicus, UniProt P34975) | ligand displacement, radioligand | 10 µM | 82
N#Cc1cc(Cn2c(N3CCCC3)nc3ccccc32)ccc1F | ADRA1A | ligand displacement | 10 µM | -11.7
COc1cc([N+](=O)[O-])ccc1NC(=O)c1ccc(Cl)cc1 | MAOA | enzyme activity, inhibitor | 1 µM, 20 min | 2
Nc1ncnc2c1ncn2[C@@H]1O[C@H](CSCCNC(=O)NCc2ccccc2)[C@@H](O)[C@H]1O | Protein arginine N-methyltransferase 5 (PRMT5, Homo sapiens, UniProt O14744) | enzyme activity, inhibitor, radiometric | 10 µM | > 95
COC(=O)CN=c1scc(-c2ccccc2)n1-c1ccccc1[N+](=O)[O-] | LDHA | enzyme activity, inhibitor, fluorescence | 100 µM, pH 7.2 | 53
Oc1cccc(Nc2nc(-c3ccc(F)cc3F)cs2)c1 | Histamine H2 receptor (HRH2, Homo sapiens, UniProt P25021) | cell-free assay | 10 µM | -33.9
N=C(NCCCSC[C@H]1O[C@@H](n2cnc3c(NCCCc4ccccc4)ncnc32)[C@H](O)[C@@H]1O)NCC1CCC1 | PRMT3 | enzyme activity, inhibitor, fluorescence | 10 µM | 0
CCCNc1nc2ccccc2n1Cc1ccc(Cl)cc1 | ADRA1A | ligand displacement | 10 µM | -2.69
O=C(OC(C(F)(F)F)C(F)(F)F)N1CCC(CCn2nnc3ccccc32)CC1 | Fatty-acid amide hydrolase 1 (Faah, Rattus norvegicus, UniProt P97612) | enzyme activity, inhibitor | 10 µM | 47
N=C(NCCCSC[C@H]1O[C@@H](n2cnc3c(NCCCc4ccccc4)ncnc32)[C@H](O)[C@@H]1O)NC1CCCCC1 | PRMT3 | enzyme activity, inhibitor, fluorescence | 10 µM | -5.11
Cc1ccc(C(=O)Nc2ccc([N+](=O)[O-])cc2C(F)(F)F)cc1 | MAOA | enzyme activity, inhibitor | 1 µM, 20 min | 10
C#CCNC(=N)NCCCSC[C@H]1O[C@@H](n2cnc3c(NCCCc4ccccc4)ncnc32)[C@H](O)[C@@H]1O | PRMT3 | enzyme activity, inhibitor, fluorescence | 10 µM | 6.56
CNC(=O)[C@@]12C[C@@H]1[C@@H](n1cnc3c(NC)nc(C#Cc4ccc(Cl)s4)nc31)[C@H](O)[C@@H]2O | Translocator protein (Tspo, Rattus norvegicus, UniProt P16257) | ligand displacement, radioligand | 10 µM | 60 to 70
